Source: PubChem (several laboratories)
STAT3 blocker – STAT3 signaling inhibition; U3A cells, IL-6 STAT3-luciferase reporter, luminescence; host cell line lacks STAT1; hit rate 0.89% among 190,000; inhibition, % at 5.5 µM;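 active = inhibition above the mean inhibition across all screened compounds plus 3 SD, cut at about 44% in these data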;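 note: 0% = DMSO only wells and 100% = 100 µM nifuroxazide control wells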
STAT3 activator – STAT3 signaling activation | activation (% of control), % at 5.6 µM | U3A cells, IL-6 STAT3-luciferase reporter, luminescence; 100% = signal with IL-6 EC80 alone | hit rate 0.91% among 190,000;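 active = activation above the screen-wide mean of compound activation plus 3 SD, cut at about 130% in these data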;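 note: 0% = background luminescence of wells with medium and substrate only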
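System – human U3A cells carrying STAT3-luciferase construct · Probe or stimulus – Interleukin-6, 33 ng/mL · Schedule – compound 1 h, then IL-6 6 h at 37 °C · Signal – luminescence from STAT3-driven luciferase reporter · Evaluation – percent of IL-6-only median luminescence · Benchmarks – IL-6-only high control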
STAT1 blocker – STAT1 signaling inhibition. NIH 3T3 STAT1-luciferase reporter, IFN-gamma, luminescence. inhibition, % at 5.5 µM. hit rate 0.35% among 200,000. AID 920;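 active = inhibition above a set limit, the mean inhibition across all tested compounds plus 3 SD, cut at about 34% in these data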;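 note: 0% = IFN-gamma with DMSO and 100% = IFN-gamma with 300 µM nifuroxazide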
MT stabilize HCS – microtubule stabilizers in HeLa cells; HeLa tubulin immunostaining HCS, 24 h; share of cells brighter than vehicle mean+2SD; % tubulin-high responders, % at 10 µM; hit rate 0.83% among 200,000;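 active = plate Z-score above 3 for both tubulin-high and condensed-nucleus cell shares, with cell loss under 80%, at 10 µM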;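 note: anti alpha tubulin signal scored within the nucleus-defined area of each cell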
b-catenin transl – beta-catenin nuclear translocation modulation; HeLa beta-catenin nuclear translocation, immunofluorescence imaging; nuclear translocation activity, % at 5 µM; hit rate 0.3% among 190,000;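 active = nuclear translocation activity above 50% at 5 µM, with a well cell count of 50 or more; inconclusive = wells under 50 cells across six images, flagged as toxic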;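 note: per-cell ratio of nuclear to cytoplasmic median beta-catenin stain intensity; plate controls were DMSO negative control for no effect and GSK-3 inhibitor IX positive control for full effect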
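Test system: HeLa cells, endogenous beta-catenin; Compound: single 5 µM dose plus 0.02–20 µM confirmation series; Times: compound exposure 24 h at 37°C; Signal: fluorescence imaging of beta-catenin antibody stain plus DAPI; Read-out: % activation, nuclear-to-cytoplasmic median beta-catenin signal ratio per cell.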
The depositor's hits bear a star; ? = inconclusive; / = not tested or not shown. This is a sample that favours compounds with a hit; in the whole collection about 2.4% have one here.

SMILES | STAT3 blocker | STAT3 activator | STAT1 blocker | MT stabilize HCS | b-catenin transl
Cn1c(=O)c(NCCO)c2c3c(cccc31)C(=O)c1ccccc1-2 | 16 | 86 | 20 | 1 | /
Cc1ccccc1-n1nnnc1-c1ccccc1 | 9 | 96 | -9 | 6 | -3
CCC(C)NC(=O)c1cc(Sc2nnc(C)s2)nc2ccccc12 (stereo unspecified) | -8 | 107 | 10 | 2 | 2
Cc1ccc(-c2nn(-c3ccccc3)cc2C=C2C(=O)CC(C)(C)CC2=O)cc1 | 21 | 87 | -16 | 3 | -4
CC(C)[C@H](NC(=O)c1ccco1)C(=O)OCC(=O)Nc1ccccc1OC(F)F | 0 | 102 | 7 | 2 | -1
COc1ccc(C2=Nn3c(nnc3-c3ccccn3)SC2)cc1 | 19 | 85 | 3 | 52* | -1
Cc1cc(NC(=O)CSc2nc(-c3cccs3)cc(C(F)(F)F)n2)no1 | 4 | 100 | 0 | 29 | 8
Nc1nc(-c2ccccc2)nc(-c2ccccc2O)n1 | -42 | 139* | 3 | 2 | /
CC1CCc2nc(NC(=O)C3COc4ccccc4O3)sc2C1 (stereo unspecified) | 91* | 28 | 49* | 3 | 4
O=C(Oc1ccc2c3c(c(=O)oc2c1)CCC3)c1ccccc1[N+](=O)[O-] | -4 | 99 | -7 | 6 | 0
CCOC(=O)c1cc(-c2ccccc2)nc2ccc(C)cc12 | / | / | / | / | -1
Cc1ccc(C(=O)N/C(=C\c2ccc(-c3cc(Cl)ccc3Cl)o2)C(=O)NCc2cccnc2)cc1 | -1 | 107 | -1 | 2 | -4
COc1ccc(-n2nc3cc(C)c(NC(C)=O)cc3n2)cc1 | 76* | 38 | 39* | 2 | 1
C=C(C)COc1ccc(-c2[nH]ncc2-c2ccc(Br)cc2)c(O)c1 | -6 | 109 | -1 | 19* | 39
COc1ccc(C(=O)NCC(=O)OCC(=O)c2ccc3c(c2)NC(=O)CO3)cc1OC | 12 | 96 | -1 | 3 | -2
N#C/C(=C\c1ccc(Cl)cc1)c1nc2ncccc2[nH]1 | -8 | 111 | -24 | 42* | 21
CCOC(=O)Cn1ccc(-c2ccccc2)c(C#N)c1=O | 3 | 107 | -7 | 2 | -3
CCN(CC)CC(=O)Nc1ccc2c(c1)Nc1ccccc1CC2 | -16 | 118 | 7 | 31* | 19
N#CC(C#N)=C1C=CC=CN1/C(=C\c1ccccc1Cl)C(=O)c1ccccc1 | 13 | 95 | 35* | 5 | 5
CC(=O)N/C(=C\c1ccc(Br)s1)C(=O)O | -1 | 102 | -2 | 3 | -2
Cc1sc(NC(=O)c2ccco2)c(CN2CCC(C)CC2)c1C | 3 | 103 | 0 | 2 | -7
Cc1cc(C)c2[nH]c(=O)c(CN(Cc3cccs3)C(=S)NCc3ccco3)cc2c1 | -4 | 101 | 4 | 3 | 2
Cc1c(Br)c([N+](=O)[O-])nn1CC(=O)NCC1CCCO1 (stereo unspecified) | 6 | 100 | 10 | 4 | 1
CC(C)C(=O)N1CCN(c2ccc(NC(=O)c3ccc([N+](=O)[O-])o3)cc2Cl)CC1 | 0 | 106 | -61 | 53* | 7
COC(=O)c1ccccc1N/C=C/C(=O)c1ccc(Br)cc1 | 2 | 96 | -25 | 1 | 0
SMILES | STAT3 blocker | STAT3 activator | STAT1 blocker | MT stabilize HCS | b-catenin transl
O=C(Nc1ccc(Cl)cn1)c1ccc2c(Cl)c3c(nc2c1)CCC3 | / | / | / | / | 0
COc1cc(CN(C2CCCCC2)S(=O)(=O)c2ccc(S(=O)(=O)N(C)C3CCCCC3)cc2)cc(OC)c1OC | -14 | 109 | 7 | 2 | 0
CCCOc1ccc(-c2cn3ccccc3n2)cc1 | 88* | 23 | 69* | 1 | 5
O=C(NCc1cccnc1)/C(=C\c1ccc(-c2cccc(Cl)c2)o1)S(=O)(=O)c1ccccc1 | -7 | 109 | 13 | 52* | 17
Cc1ccc(-c2cc(C(=O)N3CCCc4ccccc43)c3ccccc3n2)cc1 | -5 | 102 | 5 | 2 | -2
CCOc1ccc2[nH]c(=O)c(CN(Cc3cccs3)Cc3nnnn3C(C)(C)C)cc2c1 | 3 | 99 | 3 | 33* | -4
CSc1nc(SCC(=O)NCc2ccco2)c2c3c(sc2n1)COC(C)(C)C3 | -2 | 107 | 0 | 35* | -1
COc1cc(/C=N/NC(=O)c2cc(-c3c(C)nn(-c4ccccc4)c3C)n[nH]2)ccc1O | -150 | 236* | -123 | 5 | 0
CN=c1scc(-c2cccs2)n1/N=C/c1ccc(O)c(O)c1O | 45* | 64 | 47* | 7 | 0
COc1ccc(-n2c(SCC(=O)Nc3cc(C(=O)O)ccc3C)nc3ccccc3c2=O)cc1Cl | / | / | / | / | 0
CN=c1scc(C)n1/N=C/c1ccc(O)c(O)c1O | 23 | 81 | 9 | 2 | /
CCCn1c(NC(=O)c2ccc(C)cc2)nc2ccccc21 | 0 | 104 | -15 | 2 | /
COc1ccc(C=C2c3ccccc3C(=O)c3ccccc32)c(OC)c1 | / | / | / | / | 82*
Cc1nc(NC(=O)c2ccc(Cl)cc2)sc1Cc1ccc2c(c1)OCO2 | 14 | 89 | 2 | 13* | /
CC(C)CC(C(=O)Nc1oc(-c2ccco2)c(-c2ccco2)c1C#N)N1C(=O)c2ccccc2C1=O (stereo unspecified) | 2 | 103 | -2 | 2 | -4
CC(=O)Nc1ccc(C=C(C(C)=O)C(C)=O)cc1 | / | / | / | / | 0
COCCCN1C(=O)c2[nH]nc(-c3ccccc3O)c2C1c1cccc(Cl)c1 (stereo unspecified) | 5 | 98 | 1 | 36* | -4
CCN(CC)c1ccc(-c2nn3c(-c4cccnc4)nnc3s2)cc1 | 15 | 95 | -15 | 38* | 6
Cc1c(Cl)cccc1NC(=O)c1ncn[nH]1 | / | / | / | / | 0
CC1CCN(c2nc3ccc(C(=O)O)cc3s2)CC1 | 109* | 13 | 80* | 3 | -4
Cc1cccc(/C=N/NC(=O)c2cc3c(s2)-c2ccccc2CC3)c1 | -8 | 112 | -6 | 34* | 0
O=c1[nH]c(CN2CCN(c3ccccc3)CC2)nc2scc(-c3ccccc3)c12 | 10 | 92 | 11 | 20* | /
Cn1ncc(Br)c1NC(=O)CSc1ccc(Cl)cc1 | / | / | / | / | 0
COc1ccc(NC(=O)COC(=O)c2ccc(S(=O)(=O)N(C)c3ccccc3OC)cc2)c(OC)c1 | 7 | 98 | 0 | 18* | 0
COc1ccc(C2=NNC(c3cccnc3)=Nc3ccc(OC)cc32)cc1 | 3 | 103 | 6 | 13* | 0
Cc1cc(C(=O)N2CCN(c3cccc(Cl)c3)CC2)c(C)o1 | 13 | 92 | -15 | 60* | /
CCOC(=O)c1sc(=S)n(C)c1NC(=O)c1ccccc1Cl | -1 | 104 | 4 | 6 | -2
CC1=C(C(=O)OCC2CCCO2)C(c2coc3ccc(C)cc3c2=O)C2=C(CCCC2=O)N1 (stereo unspecified) | -11 | 114 | 2 | 2 | 2
